Calls of active or inactive are those of the source. The calls are words filed in the database; no cut-off is given here.
What was measured:
[1] = system: HT-29; test: Antiproliferative activity against human HT-29 cells assessed as cell viability at 100 uM after 48 hrs under hypoxic conditions by MTT assay relative to control; type: functional; conditions: HT-29, 48 h, read-out: Activity
Procedure, shortened: (§1)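 HT-29 cells were grown in high-glucose DMEM with 20% FBS, seeded at 1·10^4/well and dosed 24 h later. Incubation was in a hypoxic chamber (0.1% O2, 5% CO2, balance N2) for 16, 48 or 72 h. Cells were washed, given MTT 1 mg/ml for 30 min at 37 °C, and formazan was dissolved in DMSO and read at 550 nm. Viability is % of untreated control, mean ± S.E.M.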

[2] = system: HT-29; test: Antiproliferative activity against human HT-29 cells assessed as cell viability at 100 uM after 72 hrs under hypoxic conditions by MTT assay relative to control; type: functional; conditions: HT-29, 72 h, read-out: Activity; procedure, shortened: as §1
[3] = Antiproliferative activity against human HT-29 cells assessed as cell viability at 300 uM after 48 hrs under normoxic conditions by MTT assay relative to control; type: cell-based; conditions: read-out: Activity
Procedure, shortened: (§2)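 HT-29 cells in high-glucose DMEM with 20% FBS were seeded at 1·10^4/well and treated 24 h later. Incubation was under normoxia (20% O2, air with 5% CO2) at 37 °C for 16, 48 or 72 h. Viability was read by MTT reduction (1 mg/ml, 30 min), with formazan in DMSO read at 550 nm, relative to untreated control set at 100%. Quadruplicates on at least three cell batches.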

[4] = system: HT-29; test: Antiproliferative activity against human HT-29 cells assessed as cell viability at 30 uM after 72 hrs under hypoxic conditions by MTT assay relative to control; type: functional; conditions: HT-29, 72 h, read-out: Activity; procedure, shortened: as §1
[5] = system: HT-29; test: Antiproliferative activity against human HT-29 cells assessed as cell viability at 30 uM after 48 hrs under hypoxic conditions by MTT assay relative to control; type: functional; conditions: HT-29, 48 h, read-out: Activity; procedure, shortened: as §1
[6] = Antiproliferative activity against human HT-29 cells assessed as cell viability at 30 uM after 72 hrs under normoxic conditions by MTT assay relative to control; type: cell-based; conditions: read-out: Activity; procedure, shortened: as §2
[7] = Antiproliferative activity against human HT-29 cells assessed as cell viability at 300 uM after 72 hrs under normoxic conditions by MTT assay relative to control; type: cell-based; conditions: read-out: Activity; procedure, shortened: as §2
[8] = system: HT-29; test: Antiproliferative activity against human HT-29 cells assessed as cell viability at 300 uM after 72 hrs under hypoxic conditions by MTT assay relative to control; type: functional; conditions: HT-29, 72 h, read-out: Activity; procedure, shortened: as §1
[9] = system: HT-29; test: Antiproliferative activity against human HT-29 cells assessed as cell viability at 300 uM after 48 hrs under hypoxic conditions by MTT assay relative to control; type: functional; conditions: HT-29, 48 h, read-out: Activity; procedure, shortened: as §1
[10] = Antiproliferative activity against human HT-29 cells assessed as cell viability at 100 uM after 72 hrs under normoxic conditions by MTT assay relative to control; type: cell-based; conditions: read-out: Activity; procedure, shortened: as §2
[11] = Antiproliferative activity against human HT-29 cells assessed as cell viability at 30 uM after 48 hrs under normoxic conditions by MTT assay relative to control; type: cell-based; conditions: read-out: Activity; procedure, shortened: as §2
[12] = Antiproliferative activity against human HT-29 cells assessed as cell viability at 100 uM after 48 hrs under normoxic conditions by MTT assay relative to control; type: cell-based; conditions: read-out: Activity; procedure, shortened: as §2
[13] = target: Carbonic anhydrase 2 (Homo sapiens, UniProt P00918); test: Inhibition of recombinant human carbonic anhydrase 2 preincubated for 15 mins prior to testing by phenol red based stopped-flow CO2 hydration assay
[14] = target: Carbonic anhydrase 1 (Homo sapiens, UniProt P00915); test: Inhibition of recombinant human carbonic anhydrase 1 preincubated for 15 mins prior to testing by phenol red based stopped-flow CO2 hydration assay
Sequence of Carbonic anhydrase 1 (P00915 whole entry): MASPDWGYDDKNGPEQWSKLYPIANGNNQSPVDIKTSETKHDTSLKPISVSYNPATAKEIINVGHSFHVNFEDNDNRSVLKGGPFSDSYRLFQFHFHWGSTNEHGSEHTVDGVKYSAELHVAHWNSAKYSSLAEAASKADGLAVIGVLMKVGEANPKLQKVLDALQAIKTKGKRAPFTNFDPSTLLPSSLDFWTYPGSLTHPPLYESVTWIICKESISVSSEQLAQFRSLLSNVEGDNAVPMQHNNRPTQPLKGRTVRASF

[15] = target: Carbonic anhydrase 9 (Homo sapiens, UniProt Q16790)
[16] = system: HT-29; test: Antiproliferative activity against human HT-29 cells assessed as reduction in cell viability at 30 to 300 uM after 16 hrs under hypoxic conditions by MTT assay relative to control; type: functional, cell-based; procedure, shortened: as §1
[17] = system: HT-29; test: Antiproliferative activity against human HT-29 cells assessed as reduction in cell viability at 30 to 300 uM after 16 hrs under normoxic conditions by MTT assay relative to control; type: cell-based; conditions: ht-29, 16 h; procedure, shortened: as §2

Row | SMILES | viability at 100 µM [1] [%] | viability at 100 µM [2] [%] | viability at 48 h, 300 µM [3] [%] | viability at 30 µM [4] [%] | viability at 30 µM [5] [%] | viability at 72 h, 30 µM [6] [%] | viability at 72 h, 300 µM [7] [%] | viability at 300 µM [8] [%] | viability at 300 µM [9] [%] | viability at 72 h, 100 µM [10] [%] | viability at 48 h, 30 µM [11] [%] | viability at 48 h, 100 µM [12] [%] | Ki [13] [µM] | Ki [14] [µM] | Ki [15] [µM] | Activity [16] | Activity [17]
1 | CC(=O)Nc1nnc(S(N)(=O)=O)s1 [ACETAZOLAMIDE] | 102 | 111 | 101 | 107 | 108 | 97.6 | 93.2 | 84.1 | 85.7 | 95.8 | 96.8 | 101 |  |  |  |  | 
2 | O=c1[nH]c2cc(Cl)c(-n3cnnc3)cc2c(=O)n1O |  |  |  |  |  |  |  |  |  |  |  |  | > 10 | > 10 | 0.0333 |  | 
3 | O=c1[nH]c2ccc(Cl)cc2c(=O)n1O |  |  |  |  |  |  |  |  |  |  |  |  | > 10 | > 10 | 0.0482 |  | 
4 | O=c1[nH]c2cc(Cl)c(-n3ccnc3)cc2c(=O)n1O |  |  |  |  |  |  |  |  |  |  |  |  | > 10 | > 10 | 0.0749 |  | 
5 | O=C(O)c1ccccc1C(=O)Nc1ccc2[nH]c(=O)n(O)c(=O)c2c1 |  |  |  |  |  |  |  |  |  |  |  |  | > 10 | > 10 | 0.0625 |  | 
6 | O=c1[nH]c2cc(C(F)(F)F)ccc2c(=O)n1O |  |  |  |  |  |  |  |  |  |  |  |  | > 10 | > 10 | 0.0082 |  | 
7 | O=c1[nH]c2cc(Cl)c(Cl)cc2c(=O)n1O | 76 | 78.1 | 9.44 | 93.3 | 106 | 107 | 20.6 | 24.5 | 14.8 | 73.5 | 93.4 | 91 | > 10 | > 10 | 0.0082 |  | 
8 | O=C(O)COn1c(=O)[nH]c2cc(Cl)c([N+](=O)[O-])cc2c1=O |  |  |  |  |  |  |  |  |  |  |  |  | > 10 | > 10 | 0.018 |  | 
9 | O=C(O)CCC(=O)Nc1ccc2[nH]c(=O)n(O)c(=O)c2c1 |  |  |  |  |  |  |  |  |  |  |  |  | > 10 | > 10 | 0.0648 |  | 
10 | O=c1[nH]c2cc(C(F)(F)F)c(-n3cnnc3)cc2c(=O)n1O |  |  |  |  |  |  |  |  |  |  |  |  | > 10 | > 10 |  |  | 
11 | O=c1[nH]c2ccc([N+](=O)[O-])cc2c(=O)n1O | 99.5 | 93.7 | 95.1 | 94.7 | 98.8 | 95.6 | 94.3 | 87.3 | 96.7 | 94.1 | 101 | 95.5 | > 10 | > 10 | 0.0046 |  | 
12 | O=c1[nH]c2cc(Cl)c(-n3cccc3)cc2c(=O)n1O |  |  |  |  |  |  |  |  |  |  |  |  | > 10 | > 10 | 0.0083 |  | 
13 | O=C(O)c1ccccc1C(=O)Nc1cc2c(=O)n(O)c(=O)[nH]c2cc1Cl |  |  |  |  |  |  |  |  |  |  |  |  | > 10 | > 10 | 0.0081 |  | 
14 | O=C(Nc1cc2c(=O)n(O)c(=O)[nH]c2cc1Cl)c1ccccc1 |  |  |  |  |  |  |  |  |  |  |  |  | > 10 | > 10 | 0.0588 |  | 
15 | O=C(Nc1ccccc1)Nc1ccc2[nH]c(=O)n(O)c(=O)c2c1 |  |  |  |  |  |  |  |  |  |  |  |  | > 10 | > 10 | 0.301 |  | 
16 | O=C(NCc1ccccc1)Nc1cc2c(=O)n(O)c(=O)[nH]c2cc1Cl |  |  |  |  |  |  |  |  |  |  |  |  | > 10 | > 10 | 0.0069 |  | 
17 | O=C(Nc1ccccc1)Nc1cc2c(=O)n(O)c(=O)[nH]c2cc1Cl |  |  |  |  |  |  |  |  |  |  |  |  | > 10 | > 10 | 0.0428 |  | 
18 | COn1c(=O)[nH]c2cc(Cl)ccc2c1=O |  |  |  |  |  |  |  |  |  |  |  |  | > 10 | > 10 | 0.208 |  | 
19 | O=c1[nH]c2ccccc2c(=O)n1O |  |  |  |  |  |  |  |  |  |  |  |  | > 10 | > 10 | 0.48 |  | 
20 | O=c1[nH]c2ccc(-n3cnnc3)cc2c(=O)n1O |  |  |  |  |  |  |  |  |  |  |  |  | > 10 | > 10 | 0.0695 |  | 
21 | O=C(O)c1ccc(C(=O)Nc2cc3c(=O)n(O)c(=O)[nH]c3cc2Cl)cc1 |  |  |  |  |  |  |  |  |  |  |  |  | > 10 | > 10 | 0.0079 |  | 
22 | Nc1cc2c(=O)n(O)c(=O)[nH]c2cc1Cl |  |  |  |  |  |  |  |  |  |  |  |  | > 10 | > 10 | 0.0431 |  | 
23 | O=c1[nH]c2cc(C(F)(F)F)c([N+](=O)[O-])cc2c(=O)n1O | 46.8 | 38.2 | 45.1 | 38.6 | 45.2 | 41.5 | 49.7 | 40.3 | 50.2 | 45.3 | 53.9 | 57.7 | > 10 | > 10 | 0.0097 |  | 
24 | O=C(NCc1ccccc1)Nc1ccc2[nH]c(=O)n(O)c(=O)c2c1 | 46 | 40.2 | 85.6 | 33.4 | 50.6 | 32.4 | 61.3 | 59.9 | 78.2 | 51.7 | 57.4 | 56.9 | > 10 | > 10 | 0.0267 | Active | Toxic
25 | O=c1[nH]c2cc(Cl)ccc2c(=O)n1O |  |  |  |  |  |  |  |  |  |  |  |  | > 10 | > 10 | 0.0697 |  | 
26 | O=c1[nH]c2cc(Cl)cc(Cl)c2c(=O)n1O | 102 | 87 | 91 | 93 | 101 | 94.2 | 94.9 | 78.9 | 104 | 95.9 | 92.6 | 93.8 | > 10 | > 10 | 0.0077 |  | 
27 | O=c1[nH]c2cc(Cl)c([N+](=O)[O-])cc2c(=O)n1O | 64.6 | 55.9 | 77.6 | 41.6 | 45.7 | 36.8 | 70.3 | 63.5 | 70.8 | 61.2 | 58.2 | 72.5 | > 10 | > 10 |  |  | 
28 | O=C(O)CCC(=O)Nc1cc2c(=O)n(O)c(=O)[nH]c2cc1Cl |  |  |  |  |  |  |  |  |  |  |  |  | > 10 | > 10 | 0.007 |  | 
29 | Nc1ccc2[nH]c(=O)n(O)c(=O)c2c1 |  |  |  |  |  |  |  |  |  |  |  |  | > 10 | > 10 | 0.273 |  | 
30 | O=C1C=CCN1c1cc2c(=O)n(O)c(=O)[nH]c2cc1Cl | 60.1 | 45.7 | 106 | 20.6 | 50.6 | 36.4 | 68.3 | 65.2 | 88.9 | 57.3 | 48.5 | 56.2 | > 10 | > 10 | 0.0083 |  | 

— ChEMBL document CHEMBL4011650, “3-Hydroxy-1H-quinazoline-2,4-dione as a New Scaffold To Develop Potent and Selective Inhibitors of the Tumor-Associated Carbonic Anhydrases IX and XII” (J Med Chem, 2017)
